Data on nine compounds can be found in ChEMBL document CHEMBL1125495, “Inhibitors of human renin with C-termini derived from amides and esters of alpha-mercaptoalkanoic acids” (J Med Chem, 1992).

The structures appear in SMILES notation. pIC50: −log10 of the molar value.

For orientation: pIC50 means the negative decadic logarithm of the IC50, by convention in mol/L. Usually inhibition stands for the drop in the measured response relative to a control, in per cent.

In one experiment the target is T1, Renin (Homo sapiens, UniProt P00797).
T1 sequence (P00797 whole entry): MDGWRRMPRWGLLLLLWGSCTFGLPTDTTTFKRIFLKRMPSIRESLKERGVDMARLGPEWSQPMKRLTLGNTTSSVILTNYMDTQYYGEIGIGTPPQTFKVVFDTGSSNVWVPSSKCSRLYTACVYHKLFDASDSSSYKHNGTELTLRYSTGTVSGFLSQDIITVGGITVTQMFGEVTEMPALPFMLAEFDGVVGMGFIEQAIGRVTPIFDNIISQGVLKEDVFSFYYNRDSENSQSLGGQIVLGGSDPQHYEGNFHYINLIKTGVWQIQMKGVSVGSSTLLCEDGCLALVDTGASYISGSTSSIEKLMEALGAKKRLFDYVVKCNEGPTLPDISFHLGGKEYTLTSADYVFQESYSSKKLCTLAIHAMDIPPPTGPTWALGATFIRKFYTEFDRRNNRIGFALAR
In words: Inhibition of human plasma renin. The experiment is classed as cell-free.

Experiment [1] addresses T2, Renin (Homo sapiens) (UniProt P00797).
T2 sequence (whole entry): T1 sequence (P00797 whole entry)
In words: In vivo inhibition of plasma renin activity in sodium deficient rhesus monkeys after iv administration (dose 0.26 mg/kg, determined at peak deltaMAP). The format is functional, organism-based. On the set-up: dose 0.26 mg/kg. The note with it: Cercopithecidae, target entry is the homologue from another species, at 0.26 mg/kg. An outline of the steps: (§1)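 Sodium-deficient rhesus monkeys (N = 2) were kept on a low-sodium diet, given furosemide the evening before, and fasted 18 h. Compound was given iv through a venous catheter in 0.05% acetic acid/5% dextrose/H2O, 20 min after vehicle. Blood was drawn periodically via an arterial access port for plasma renin activity. Percent inhibition was taken at peak ΔMAP.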

For experiment [2], the system named is Rhesus monkey. In words: In vivo on mean arterial pressure(peak deltaMAP) in sodium deficient rhesus monkeys after iv administration (dose 0.26 mg/kg). The experiment is classed as functional, Cercopithecidae, Artery. In outline: (§2)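 Conscious male and female rhesus monkeys (N = 2) with chronic arterial access ports for direct MAP and heart-rate monitoring, and venous catheters for dosing. Animals were kept on a low-sodium diet, given furosemide the evening before, and fasted 18 h before and during the study. Compound was given iv in 0.05% acetic acid/5% dextrose/H2O, 20 min after a vehicle control dose. Peak changes were averaged, and the hypotensive half-life was read from time plots.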

The subject of experiment [3] is Rhesus monkey. In words: Half life of hypotensive effect in sodium deficient rhesus monkeys after iv administration (dose 0.26 mg/kg). Particulars: Cercopithecidae. The format is functional, organism-based. The arrangement: dose 0.26 mg/kg. An outline of the steps: as §2
Experiment [4] relates to Rhesus monkey. In words: In vivo effect on heart rate(peak deltaHR) in sodium deficient rhesus monkeys after iv administration (dose 0.26 mg/kg). The experiment is classed as functional, Cercopithecidae. In outline: as §2
Experiment [5] addresses T2, Renin (Homo sapiens). Particulars: Cercopithecidae; Plasma; at 0.63 mg/kg.
Experiment [6] relates to Rhesus monkey. In words: Half life of hypotensive effect in sodium deficient rhesus monkeys after iv administration (dose 0.31 mg/kg). Particulars: Cercopithecidae. On the set-up: dose 0.31 mg/kg. The experiment is classed as functional, organism-based. An outline of the steps:
as §2

Experiment [7] relates to Rhesus monkey. The experiment in a line: In vivo effect on heart rate(peak deltaHR) in sodium deficient rhesus monkeys after iv administration (dose 0.31 mg/kg). The experiment is classed as functional, Cercopithecidae. An outline of the steps:
as §2

The test system of experiment [8] is Rhesus monkey. In words: In vivo effect on mean arterial pressure(peak deltaMAP) in sodium deficient rhesus monkeys after iv administration (dose 0.31 mg/kg). The experiment is classed as functional, Cercopithecidae, Artery. In outline:
as §2

Experiment [9] has as its system Rhesus monkey. The experiment in a line: In vivo effect on heart rate(peak deltaHR) in sodium deficient rhesus monkeys after iv administration (dose 0.063 mg/kg). The format is functional, Cercopithecidae. An outline of the steps:
as §2

In experiment [10] the target is T2, Renin (Homo sapiens). The experiment in a line: In vivo inhibition of plasma renin activity in sodium deficient rhesus monkeys after iv administration (dose 0.063 mg/kg, determined at peak deltaMAP). The experiment is classed as functional, organism-based. The arrangement: dose 0.063 mg/kg. Particulars: Cercopithecidae, target entry is the homologue from another species, at 0.063 mg/kg. In outline: as §1

The test system of experiment [11] is Rhesus monkey. The experiment in a line: Half life of hypotensive effect in sodium deficient rhesus monkeys after iv administration (dose 0.063 mg/kg). The format is functional, organism-based. The arrangement: dose 0.063 mg/kg. The note with it: Cercopithecidae. In outline: as §2
Experiment [12] concerns Rhesus monkey. In words: In vivo effect on mean arterial pressure(peak deltaMAP) in sodium deficient rhesus monkeys after iv administration (dose 0.063 mg/kg). The format is functional, Cercopithecidae, Artery. An outline of the steps:
as §2

The test system of experiment [13] is Rhesus monkey. The experiment in a line: Half life of hypotensive effect in sodium deficient rhesus monkeys after iv administration (dose 0.63 mg/kg). The experiment is classed as functional, organism-based. The arrangement: dose 0.63 mg/kg. Particulars: Cercopithecidae. In outline: as §2
In experiment [14] the test system is Rhesus monkey. In words: In vivo effect on heart rate(peak deltaHR) in sodium deficient rhesus monkeys after iv administration (dose 0.63 mg/kg). The experiment is classed as functional, Cercopithecidae. In outline:
as §2

In experiment [15] the test system is Rhesus monkey. The experiment in a line: In vivo effect on mean arterial pressure(peak deltaMAP) in sodium deficient rhesus monkeys after iv administration (dose 0.63 mg/kg). The experiment is classed as functional, Cercopithecidae, Artery. An outline of the steps: as §2
For experiment [16], the target named is T2, Renin (Homo sapiens). The experiment in a line: In vivo inhibition of plasma renin activity in sodium deficient rhesus monkeys after iv administration (dose 0.63 mg/kg, determined at peak deltaMAP). The format is functional, organism-based. The arrangement: dose 0.63 mg/kg. Particulars: Cercopithecidae; target entry is the homologue from another species; at 0.63 mg/kg. An outline of the steps: as §1

Turning to `CC(C)(C)OC(=O)N[C@@H](Cc1ccccc1)C(=O)N[C@@H](Cc1c[nH]cn1)C(=O)N[C@@H](CC1CCCCC1)[C@@H](O)CS(=O)(=O)CC(=O)NC1CCN(Cc2ccccc2)CC1`, the pIC50 at Renin is 7.47.

For the compound `CC(C)(C)OC(=O)N[C@@H](Cc1ccccc1)C(=O)N[C@@H](Cc1c[nH]cn1)C(=O)N[C@@H](CC1CCCCC1)[C@@H](O)CSCC(=O)NC1CN2CCC1CC2` (stereo partly drawn), at Renin, the negative-log IC50 (pIC50) was 7.54. The compound also registered an inhibition against Renin (Homo sapiens) [1] of 93%. The “Peak deltaMAP” value with Rhesus monkey [2] is recorded as -20 mmHg. For the same compound, the T1/2 in the experiment on Rhesus monkey [3] is below 10 min. Moreover, the “Peak deltaHR” value in the experiment with Rhesus monkey [4] is listed as -18 beats min-1.

On Renin (Homo sapiens) [5], `CN1CCN(C(=O)CSC[C@H](O)[C@H](CC2CCCCC2)NC(=O)[C@H](Cc2c[nH]cn2)NC(=O)[C@H](Cc2ccccc2)NC(=O)OC(C)(C)C)CC1` gave an inhibition of 86%. The T1/2 with Rhesus monkey [6] is below 10 min. In the experiment on Rhesus monkey [7], the “Peak deltaHR” value is reported as 4 beats min-1. Further, the “Peak deltaMAP” value in the experiment with Rhesus monkey [8] is reported as -25 mmHg.

At Renin, `CC(C)CC(SC[C@H](O)[C@H](CC1CCCCC1)NC(=O)[C@H](Cc1cnc[nH]1)NC(=O)[C@H](Cc1ccccc1)NC(=O)OC(C)(C)C)C(=O)NCCN1CCOCC1` (stereo partly drawn) gave a pIC50 of 7.14.

On to `CC(C)(C)S(=O)(=O)[C@@H](Cc1ccccc1)C(=O)N[C@@H](Cc1c[nH]cn1)C(=O)N[C@@H](CC1CCCCC1)[C@@H](O)CS(=O)(=O)CC(=O)NCCN1CCOCC1`, for which the pIC50 on Renin was 8.14. In the experiment with Rhesus monkey [9], the “Peak deltaHR” value is listed as -13 beats min-1. The same compound displayed an inhibition against Renin (Homo sapiens) [10] of 94%. For the same compound, the T1/2 with Rhesus monkey [11] was below 10 min. For the same compound, the “Peak deltaMAP” value with Rhesus monkey [12] was -20.5 mmHg.

The compound `CC(C)CC(C(=O)NCCN1CCOCC1)[S+]([O-])C[C@H](O)[C@H](CC1CCCCC1)NC(=O)[C@H](Cc1cnc[nH]1)NC(=O)[C@H](Cc1ccccc1)NC(=O)OC(C)(C)C` (stereo partly drawn) had a pIC50 on Renin of 7.06.

On to `CCOC(=O)CSC[C@H](O)[C@H](CC1CCCCC1)NC(=O)[C@H](Cc1c[nH]cn1)NC(=O)[C@H](Cc1ccccc1)NC(=O)OC(C)(C)C`, for which the T1/2 with Rhesus monkey [13] was below 10 min. In addition, the “Peak deltaHR” value in the experiment with Rhesus monkey [14] is on record as -23 beats min-1. In addition, in the experiment on Rhesus monkey [15], the “Peak deltaMAP” value is on record as -15 mmHg. For the same compound, the inhibition on Renin (Homo sapiens) [16] was found to be 87%.

For `CC(C)CC(C(=O)NCCN1CCOCC1)S(=O)(=O)C[C@H](O)[C@H](CC1CCCCC1)NC(=O)[C@H](Cc1c[nH]cn1)NC(=O)[C@H](Cc1ccccc1)NC(=O)OC(C)(C)C` (stereo partly drawn), the pIC50 against Renin is 7.11.

As to `CC(C)(C)OC(=O)N[C@@H](Cc1ccccc1)C(=O)N[C@@H](Cc1cnc[nH]1)C(=O)N[C@@H](CC1CCCCC1)[C@@H](O)CS(=O)(=O)CC(=O)NCCN1CCOCC1`, the pIC50 against Renin is 8.03.
